Published values collected from several papers.
Protocols differ between the studies behind these lines.
Target: Atypical kinase COQ8B, mitochondrial (COQ8B, Homo sapiens, UniProt Q96D53)
One construct used (Q96D53 1-544): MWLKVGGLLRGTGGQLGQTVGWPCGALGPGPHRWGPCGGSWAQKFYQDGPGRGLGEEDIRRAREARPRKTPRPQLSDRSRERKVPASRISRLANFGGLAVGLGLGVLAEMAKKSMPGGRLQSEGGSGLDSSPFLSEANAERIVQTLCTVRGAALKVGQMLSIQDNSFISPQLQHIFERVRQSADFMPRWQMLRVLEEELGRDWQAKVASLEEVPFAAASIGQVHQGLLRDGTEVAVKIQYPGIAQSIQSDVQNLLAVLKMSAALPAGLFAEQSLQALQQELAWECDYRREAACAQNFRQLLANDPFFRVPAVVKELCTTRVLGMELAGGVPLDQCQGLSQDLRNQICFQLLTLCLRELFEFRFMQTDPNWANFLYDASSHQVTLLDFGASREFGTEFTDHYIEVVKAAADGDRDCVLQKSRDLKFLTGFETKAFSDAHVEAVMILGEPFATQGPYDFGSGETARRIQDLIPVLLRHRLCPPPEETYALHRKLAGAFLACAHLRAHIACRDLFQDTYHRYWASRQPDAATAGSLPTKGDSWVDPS

CS(=O)(=O)c1cc(C2(NC(=O)c3cncc4c3cnn4-c3ccc(F)cc3)CC2)ccn1
remaining binding (cell-free assay; competition with immobilised ligand; 1 µM): 100%

C[C@@H]1CCN(c2nccc(-c3cnn4ncccc34)n2)C1
remaining binding (binding; 1 µM): 89%

CCCCN(CCCC)C(=O)CN1C[C@@H](c2cc(OC)c3c(c2)OCO3)[C@H](C(=O)O)[C@H]1CC(C)(C)CCC
remaining binding (cell-free assay; competition with immobilised ligand; 1 µM): 80.2%

CCN1CCN(Cc2ccc(C(=O)Nc3ccc(C)c(Oc4ccc5c(c4)CC(=O)N5)c3)cc2C(F)(F)F)CC1
remaining binding (binding; competition with immobilised ligand; 1 µM): 80%

CCS(=O)(=O)c1cc2cc(C[C@@](O)(CC(C)(C)c3ccc(F)cc3C(N)=O)C(F)(F)F)[nH]c2cn1
remaining binding (cell-free assay; competition with immobilised ligand; 1 µM): 100%

F[C@@H]1CCN(c2nccc(-c3cnn4ncccc34)n2)C1
remaining binding (binding; 1 µM): 79%

O=C(NCCCN1CCOCC1)c1ccc(Nc2nccc(-c3cc4ccccc4s3)n2)cc1
remaining binding (binding; competition with immobilised ligand; 1 µM): 62%

c1cnn2ncc(-c3ccnc(N4CCC45COC5)n3)c2c1
remaining binding (binding; 1 µM): 100%

Cc1cnc(Nc2ccc(C(=O)N3CCC(N4CCCC4)CC3)cc2)nc1-c1cc2ccccc2s1
remaining binding (binding; competition with immobilised ligand; 1 µM): 34%

CNC(=O)[C@@H]1CC[C@@H](n2c(-c3ccc4cnccc4c3)nc3ccc(C(=O)NCc4cccc(C(N)=O)c4)cc32)C1
remaining binding (binding; competition with immobilised ligand; 1 µM): 99%

CC1CCCN1c1nccc(-c2cnn3ncccc23)n1 (stereo not shown)
remaining binding (binding; 1 µM): 68%

C[C@@H]1CN(c2cc(-c3n[nH]c4ccc(OC5(C)CC5)cc34)ncn2)C[C@H](C)O1
remaining binding (cell-free assay; competition with immobilised ligand; 0.1 µM): 72%

Cc1cnn2ncc(-c3ccnc(N(C)C)n3)c2c1
remaining binding (binding; 1 µM): 81%

C[C@@H]1CN(c2cc(-c3nn(C)c4ccc(OC5(C)CC5)cc34)ncn2)C[C@H](C)O1
remaining binding (cell-free assay; competition with immobilised ligand; 1 µM): 100%

O=C(NCC1CCOCC1)c1n[nH]cc1NC(=O)c1c(F)cccc1F
remaining binding (binding; competition with immobilised ligand; 1 µM): 85%

CN(C)c1ncc(F)c(-c2cnn3ncccc23)n1
remaining binding (binding; 1 µM): 73%

COc1ncc2cc3ccccc3nc2c1C#N
remaining binding (cell-free assay; competition with immobilised ligand; 5 µM): 100%

O=C(c1ccc(Nc2nccc(-c3cc4ccccc4s3)n2)cc1)N1CCC(N2CCCC2)CC1
remaining binding (binding; competition with immobilised ligand; 1 µM): 90%

c1cncc(-c2cccc(Nc3nccc(NC4CCCCC4)n3)c2)c1
remaining binding (binding; competition with immobilised ligand; 10 µM): 24%

COc1cnc(Nc2cccc(S(N)(=O)=O)c2)nc1N1CCN(c2ccccc2)CC1
remaining binding (binding; competition with immobilised ligand; 1 µM): 85%

N[C@H]1CCN(c2nccc(-c3cnn4ncccc34)n2)C1
remaining binding (binding; 1 µM): 74%

Cc1nc(N2CC[C@@H](O)C2)ncc1-c1cc(C(F)(F)F)cc2[nH]ncc12
remaining binding (cell-free assay; competition with immobilised ligand; 1 µM): 100%
